Kir21 inh = inhibitors of mouse Kir2.1 inward-rectifier potassium channel; hit rate 0.85% among 310,000; B-score at 10 µM; HEK293-Kir2.1, FluxOR thallium flux fluorescence; stronger effect = lower value;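 active = fluorescence ratio B-score at or below minus 3 SD of library scores, with starting-brightness B-score within 2 SD, cut at about -4.2 in these data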;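 also: channel flux triggered by added potassium and thallium sulfate stimulus; B-score of peak minus minimum fluorescence over baseline after thallium stimulus; more negative B-score means stronger Kir2.1 block with less thallium influx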
Target sequence (P35561 whole entry, looked up): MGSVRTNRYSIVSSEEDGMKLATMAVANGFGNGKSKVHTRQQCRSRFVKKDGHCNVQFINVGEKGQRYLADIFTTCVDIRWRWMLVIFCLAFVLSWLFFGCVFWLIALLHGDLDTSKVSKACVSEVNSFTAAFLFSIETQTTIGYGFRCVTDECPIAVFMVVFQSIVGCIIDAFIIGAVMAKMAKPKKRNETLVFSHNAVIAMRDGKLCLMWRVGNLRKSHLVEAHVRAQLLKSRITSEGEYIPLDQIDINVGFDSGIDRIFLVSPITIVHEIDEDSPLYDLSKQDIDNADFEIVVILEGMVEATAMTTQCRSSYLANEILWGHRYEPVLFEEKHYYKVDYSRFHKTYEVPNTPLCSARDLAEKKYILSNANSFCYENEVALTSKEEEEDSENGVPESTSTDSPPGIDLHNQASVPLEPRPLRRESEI
KCNK9 block = blocks the human KCNK9 two-pore domain potassium channel; HEK293 KCNK9, FluxOR thallium flux fluorescence; stronger effect = lower value; B-score at 10 µM; hit rate 1.2% among 310,000; AID 488922;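 active = ratio B-score over 3 SD below the library mean, with starting fluorescence within 5 SD of its mean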;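 also: negative B-score means less thallium flux so channel inhibition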
KCNQ1 pot = potentiators or activators of human KCNQ1 potassium channel | P51787 | CHO-K1 KCNQ1, thallium flux FluxOR fluorescence; stronger effect = higher value | hit rate 0.35% among 310,000 | B-score at 10 µM | AID 2648;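 active = fluorescence ratio B-score, a plate-corrected score, at least three library SD, with initial intensity B-score within 5 SD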
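Schedule – 37 °C overnight plating, 90-min dark dye load, 20-min compound pretreatment · System – stable KCNQ1 CHO-K1 line · Probe or stimulus – thallium- and potassium-containing depolarizing buffer · Measured by – kinetic FluxOR fluorescence, 10 s baseline plus 110 s post-stimulus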
KCNQ1 block = inhibitors of human KCNQ1 potassium channel; hit rate 1.3% among 310,000; P51787; CHO-K1 KCNQ1, FluxOR thallium flux fluorescence; stronger effect = higher value; B-score at 10 µM;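 active = compounds whose thallium flux B-score, printed positive for inhibition, exceeds three library SD while starting fluorescence stays within three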;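 also: channel opened by potassium depolarization with thallium stimulus after 20 min compound exposure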
hERG protect = compounds protecting human hERG from proarrhythmic drug block | CHO-hERG, FluxOR thallium flux, dofetilide IC70 present | activation (rescue from dofetilide block), less the hit threshold, % at 10 µM | hit rate 0.51% among 310,000;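 active = activation above the mean of controls blocked by dofetilide plus 5 SD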;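 also: thallium influx through hERG after potassium depolarization seen as dye fluorescence rise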
KCNK3 inh = human KCNK3 channel inhibition, primary screen | CHO-KCNK3 thallium flux, FluxOR fluorescence; stronger effect = lower value | B-score at 10 µM | hit rate 0.84% among 340,000;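 active = B-score under library mean minus 4 SD, starting fluorescence ratio at most library mean plus 5 SD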;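 also: more negative B-score means stronger inhibition of thallium flux through KCNK3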
KCNK3 confirm = confirmation of human KCNK3 two-pore domain potassium channel inhibitors; shares compounds with KCNK3 inh; CHO-KCNK3 thallium flux, FluxOR fluorescence; 0% buffer, 100% carvedilol maximal block; hit rate 99% among 2,400; ratio percent of control, % at 10 µM; AID 651638;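 active = ratio percent of control, averaged over triplicates, above buffer control mean plus 5 SD, cut at about 64% in these data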;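 also: ratio is the fluorescence rise from min to max over baseline after thallium stimulus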
KCNK3 noninduced = counter-screen for KCNK3 inhibitors: effect in non-induced cells; shares compounds with KCNK3 inh; non-induced KCNK3 parental cells, FluxOR thallium flux; stronger effect = lower value; thallium flux ratio (lower = more inhibition) at 10 µM; hit rate 40% among 2,400; AID 651747;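 active = thallium flux ratio, averaged over three wells, more than 5 SD below the buffer control mean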;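 also: host cells are CHO cells without KCNK3 induction; ratio is peak minus trough fluorescence over baseline then normalized to buffer controls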
Active calls of the source: *; i = inactive; . = no result given. Compounds with a hit are over-represented: about 3.7% of the library has one in this group of screens.

SMILES | Kir21 inh | KCNK9 block | KCNQ1 pot | KCNQ1 block | hERG protect | KCNK3 inh | KCNK3 confirm | KCNK3 noninduced
CC(C)Cn1c(N)c(C(=O)COC(=O)Cc2cccc(C(F)(F)F)c2)c(=O)n(C)c1=O | -0.12 | i | i | i | -23 | i | . | .
CCCCCCCCCCCCCCCC[N+](C)(C)CCl | . | . | . | . | . | i | . | .
CC(=O)Nc1ccc(N)cc1 | . | . | . | . | . | i | . | .
CCc1nnc(NC(=O)C2CCN(C(=O)c3ccco3)CC2)s1 | -0.85 | i | i | i | -1 | -8.8* | 81* | i
N#Cc1c(Cl)nc(N/N=C/c2ccccc2)c(Cl)c1Cl | -1.3 | i | i | i | -14 | i | . | .
Cc1ccc(NC(=S)N(C)C(c2ccccc2)c2ccccc2)cc1C | 1.4 | i | i | i | -8 | -9.1* | 134* | 0.12*
COc1ccc(OC)c(-c2csc(NC(=O)Cc3cccs3)n2)c1 | 1.8 | i | i | i | -5 | -8.8* | 85* | i
Nc1c(C(=O)CSc2nnc(Cc3ccccc3)o2)c(=O)[nH]c(=O)n1C1CC1 | . | . | . | . | . | i | . | .
O=[N+]([O-])c1ccc(O)c(C2CCCCC2)c1 | . | . | . | . | . | -11* | 127* | 0.14*
CCn1c(SCC(=O)Nc2nc3ccccc3s2)nc2c(c1=O)SC(C)C2 (stereo unspecified) | 1.9 | i | i | i | -7 | . | . | .
O=C(COc1ccc(Cl)cc1)Nc1nc(-c2cccs2)cs1 | -0.37 | i | i | i | -3 | -9.3* | 127* | 0.15*
Cc1ccc(C(=O)NCCNC(=O)c2cccnc2)cc1 | 0.23 | i | i | i | -2 | i | . | .
CCN(Cc1ccc(OC)c(F)c1)C(=O)c1oc2ccccc2c1COC | -2.5 | i | i | i | -8 | -14* | 94* | i
Cc1ccc2c(C)c(C(=O)N3CCN(c4ncccn4)CC3)oc2c1C | 2.2 | -6.7* | i | i | -3 | -9.1* | 69* | i
Oc1ccc(Br)cc1-c1nc2cnccn2c1NC1CCCC1 | -0.17 | i | i | i | -21 | -8.8* | 131* | i
Cc1cccc(C)c1OCC(=O)Nc1ccccc1N1CCCCC1 | 1.1 | -7.6* | i | i | -21 | -9.3* | 114* | i
COCCN(C(=O)Nc1ccccc1OC)c1nc2ccccc2s1 | -0.63 | i | i | i | -9 | -11* | 114* | i
CCOc1ccc(-c2c(C(=O)N/N=C/c3ccsc3)nnn2-c2nonc2N)cc1 | 2.7 | i | i | i | -3 | i | . | .
CN(C)c1oc(-c2ccccc2Cl)nc1S(=O)(=O)c1ccccc1 | -0.27 | i | i | i | -8 | -9.3* | 108* | i
Cc1cc(=O)n(-c2ccc(Cl)cc2)c(=O)[nH]1 | 1.1 | i | i | i | -2 | i | . | .
Cc1ccc(C2Nc3ccc4ccccc4c3C3=C2C(=O)CC(C)(C)C3)o1 (stereo unspecified) | -0.75 | i | i | i | -9 | -9* | 105* | i
CCCCCCCCC(=O)Nc1cc(C)ccc1OC | 0.07 | i | i | i | -13 | -11* | 103* | i
Cc1nn(-c2ccccc2)c(C)c1/C=N/NC(=O)c1cc(-c2ccc(Cl)s2)[nH]n1 | -0.08 | i | i | i | -27 | -12* | 131* | i
S=C(NCCc1ccccc1)N/N=C/c1ccc(Cl)cc1 | -1.2 | i | i | i | -4 | i | . | .
CSc1ccccc1C(=O)Nc1cc(C)cc(C)c1 | -1 | i | i | i | -10 | i | . | .
SMILES | Kir21 inh | KCNK9 block | KCNQ1 pot | KCNQ1 block | hERG protect | KCNK3 inh | KCNK3 confirm | KCNK3 noninduced
COc1ccc(Cl)cc1NC(=O)N1CCN(c2ccccc2OC)CC1 | -0.07 | i | i | i | -13 | -11* | 82* | i
CCOc1ccccc1CNS(=O)(=O)c1cc(-c2cc(C)no2)ccc1OC | -2.8 | i | i | i | -5 | i | . | .
CN(CCOc1ccc(Cl)cc1)C(=O)c1cc(-c2ccco2)nc2ccccc12 | 0.85 | i | i | i | -32 | -10* | 117* | 0.13*
CC(CC(=O)NNC(=O)c1cccc(Cl)c1)c1ccccc1 (stereo unspecified) | -0.99 | i | i | i | -2 | i | . | .
CC(=O)Nc1ccc(NC(=O)c2ccnn2C)cc1 | 1.9 | i | i | i | -6 | i | . | .
Cc1cc(C)cc(N(CC(=O)NCC2CCCO2)C(=O)CCC(=O)Nc2nccs2)c1 (stereo unspecified) | -0.98 | i | i | i | -5 | i | . | .
O=C(Nc1nnc(-c2ccccc2)o1)c1cc(Cl)sc1Cl | 0.57 | i | i | i | 4 | i | . | .
CC(=O)Oc1ccc(-c2cccc(C(=O)OCC(=O)Nc3ccccc3Oc3ccccc3)c2)cc1 | 0.15 | i | i | i | -14 | i | . | .
CC(=O)c1cccc(N(CC(=O)Nc2ccc(S(=O)(=O)N3CCCC3)cc2)S(C)(=O)=O)c1 | -0.07 | i | i | i | -6 | -9.5* | 0 | i
CCCCCn1c(N)c(-c2nc3ccccc3s2)c2c([N+](=O)[O-])nn(C)c(=O)c21 | -0.01 | i | i | 11* | -43 | -11* | 102* | 0.15*
COc1ccccc1N1CCN(C(c2cccs2)C(C)NS(=O)(=O)c2ccccc2)CC1 (stereo unspecified) | -0.51 | i | i | 6* | -14 | -9.6* | 96* | i
CN1/C(=C/C=N/n2cnnc2)C(C)(C)c2ccccc21 | -0.88 | i | i | i | 0 | i | . | .
CCOC(=O)c1c(CSc2ccc(CC)cc2)oc2ccc(O)c(CN(C)C)c12 | -16* | -7.4* | i | 8* | -27 | -9.1* | 120* | 0.16*
COc1cccc(/C=C2/Sc3ccc(C(=O)NCCN4CCCCCC4)cc3NC2=O)c1 | -0.15 | i | i | 7* | -35 | -10* | 112* | i

Screening results (PubChem)
